Reference: ChEMBL document CHEMBL1128175, “Pyrrolo[2,1-c][1,4]benzothiazines: synthesis, structure-activity relationships, molecular modeling studies, and cardiovascular activity” (J Med Chem, 1995)

Legend:
[1] = target: T1, Voltage-gated L-type calcium channel (Rattus norvegicus, UniProt P22002+Q02485+P27732); test: Calcium antagonistic activity by measuring [3H]nitrendipine displacement at calcium channel in rat cortex homogenate; type: functional, tissue-based
Method in brief: (§1)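 Cerebral cortex from male Sprague-Dawley rats, homogenized in 50 mM Na-Hepes pH 7.4 and washed five times by centrifugation at 48000g. Bound ligand collected by rapid filtration and counted. IC50 by log-probit analysis, converted to Ki by the Prusoff method. At least three experiments in triplicate.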

[2] = target: T1, Voltage-gated L-type calcium channel; test: Inhibition of [3H]nitrendipine binding at L-type [Ca2+] channel in rat cortex homogenate by 50%.; method in brief: as §1
Cavia porcellus [3] = species: Cavia porcellus; test: Tested for the calcium antagonistic activity on K+-depolarized guinea pig aortic strips at 5*10e-5 M.; type: functional, Aorta
Method in brief: (§2)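 Guinea pig aortic strips held at 1 g resting force and equilibrated 1 h in PSS. Contracted with 80 mM KCl (K+ replacing Na+). At plateau (about 30 min), compounds in DMSO were added cumulatively at 0.1-500 µM. Relaxation of isometric force measured.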

Cavia porcellus [4] = species: Cavia porcellus; test: Inotropic negative potency on stimulated guinea pig left atrium; type: functional; conditions: Cardiac atrium, read-out: ED50 (the source's name)
Method in brief: (§3)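 Guinea pig left atria driven at 1 Hz with 0.6-0.8 ms pulses at […], in oxygenated Tyrode at 35 °C, pH 7.4. Isometric force recorded. Cumulative compound additions of 0.1-100 µM from DMSO stock (bath DMSO ≤0.3%), each after steady state. Potency from log concentration-response curves by probit analysis, n = 6-8.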

Cavia porcellus [5] = species: Cavia porcellus; test: The compound was tested for the negative chronotropic activity on isolated guinea pig spontaneously beating right atrium at 10e-4 M.; type: functional, Cardiac atrium
Method in brief: (§4)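 Spontaneously beating right atria from guinea pigs (300-400 g) in oxygenated Tyrode (95% O2-5% CO2), 35 °C, pH 7.4, recorded isometrically. Compounds from DMSO diluted in PSS (DMSO ≤0.3%), added cumulatively at 0.1-100 µM once steady state was reached.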

Cavia porcellus [6] = species: Cavia porcellus; test: Inotropic negative potency on spontaneously beating right atrium of guinea pig; type: functional, Cardiac atrium; method in brief: as §4
Cavia porcellus [7] = species: Cavia porcellus; test: The compound was tested for the negative inotropic activity on isolated guinea pig left atrium at 5*10e-5 M; type: functional, Cardiac atrium; method in brief: as §3
[8] = target: T2, Voltage-dependent L-type calcium channel subunit alpha-1C (Rattus norvegicus, UniProt P22002); test: Calcium antagonistic activity by measuring [3H]nitrendipine displacement from rat heart L-type [Ca2+] channel; type: functional
Method in brief: (§5)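 Rat hearts perfused through the aorta with ice-cold saline, homogenized in 50 mM Na-Hepes pH 7.4, filtered through cheesecloth and washed five times at 48000g. Incubated 90 min at 0 °C in the dark with [3H]nitrendipine. Six displacer concentrations used, separated by filtration. IC50 by log-probit analysis, converted to Ki by Cheng-Prusoff. At least three experiments in triplicate.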

Cavia porcellus [9] = species: Cavia porcellus; test: Tested for the calcium antagonistic activity on K+-depolarized guinea pig aortic strips at 10e-4 M.; type: functional; conditions: Aorta; method in brief: as §2
Cavia porcellus [10] = species: Cavia porcellus; test: Tested for the negative chronotropic activity on isolated guinea pig spontaneously beating right atrium at 5*10e-5 M.; type: functional, Cardiac atrium; method in brief: as §4
Cavia porcellus [11] = species: Cavia porcellus; test: Tested for the negative inotropic activity on isolated guinea pig left atrium at 10e-4 M; type: functional, Cardiac atrium; method in brief: as §3
[12] = target: T1, Voltage-gated L-type calcium channel; test: Calcium antagonistic activity by measuring [3H]nitrendipine displacement at L-type [Ca2+] channel in rat cortex homogenate; type: functional, tissue-based; method in brief: as §1
Cavia porcellus [13] = species: Cavia porcellus; test: The compound was tested for the negative chronotropic activity on isolated guinea pig spontaneously beating right atrium at 10e-5 M.; type: functional, Cardiac atrium; method in brief: as §4
[14] = target: T2, Voltage-dependent L-type calcium channel subunit alpha-1C; test: The compound was tested for calcium antagonistic activity by measuring [3H]nitrendipine displacement from rat heart L-type calcium channels; Not active; type: functional; method in brief: as §5
Cavia porcellus [15] = species: Cavia porcellus; test: The compound was tested for the calcium antagonistic activity on K+-depolarized guinea pig aortic strips; type: functional; conditions: Aorta; method in brief: as §2
Cavia porcellus [16] = species: Cavia porcellus; test: Tested for the negative inotropic activity on isolated guinea pig left atrium at 10e-5 M; type: functional, Cardiac atrium; method in brief: as §3
Cavia porcellus [17] = species: Cavia porcellus; test: Inotropic negative potency on stimulated guinea pig left atrium.; type: functional; conditions: Cardiac atrium, read-out: ED50 (the source's name); method in brief: as §3
Cavia porcellus [18] = species: Cavia porcellus; test: Inotropic negative potency on stimulated guinea pig left atrium.(value in parentheses indicate 95% confidence limit*10e-6).; type: functional; conditions: Cardiac atrium, read-out: ED50 (the source's name); method in brief: as §3
Cavia porcellus [19] = species: Cavia porcellus; test: The compound was tested for the negative inotropic activity on isolated guinea pig left atrium at 5*10e-6 M; type: functional, Cardiac atrium; method in brief: as §3
Cavia porcellus [20] = species: Cavia porcellus; test: Inotropic negative potency on spontaneously beating right atrium of guinea pig, activity is expressed as […] values; type: functional, Cardiac atrium; method in brief: as §4
Cavia porcellus [21] = species: Cavia porcellus; test: The compound was tested for the calcium antagonistic activity on K+-depolarized guinea pig aortic strips at 10e-4 M.; type: functional; conditions: Aorta; method in brief: as §2
Cavia porcellus [22] = species: Cavia porcellus; test: Inotropic negative potency on spontaneously beating right atrium of guinea pig.(value in parentheses indicate 95% confidence limit*10e-6).; type: functional, Cardiac atrium; method in brief: as §4

T2 sequence (P22002 whole entry, the tested form may be a part): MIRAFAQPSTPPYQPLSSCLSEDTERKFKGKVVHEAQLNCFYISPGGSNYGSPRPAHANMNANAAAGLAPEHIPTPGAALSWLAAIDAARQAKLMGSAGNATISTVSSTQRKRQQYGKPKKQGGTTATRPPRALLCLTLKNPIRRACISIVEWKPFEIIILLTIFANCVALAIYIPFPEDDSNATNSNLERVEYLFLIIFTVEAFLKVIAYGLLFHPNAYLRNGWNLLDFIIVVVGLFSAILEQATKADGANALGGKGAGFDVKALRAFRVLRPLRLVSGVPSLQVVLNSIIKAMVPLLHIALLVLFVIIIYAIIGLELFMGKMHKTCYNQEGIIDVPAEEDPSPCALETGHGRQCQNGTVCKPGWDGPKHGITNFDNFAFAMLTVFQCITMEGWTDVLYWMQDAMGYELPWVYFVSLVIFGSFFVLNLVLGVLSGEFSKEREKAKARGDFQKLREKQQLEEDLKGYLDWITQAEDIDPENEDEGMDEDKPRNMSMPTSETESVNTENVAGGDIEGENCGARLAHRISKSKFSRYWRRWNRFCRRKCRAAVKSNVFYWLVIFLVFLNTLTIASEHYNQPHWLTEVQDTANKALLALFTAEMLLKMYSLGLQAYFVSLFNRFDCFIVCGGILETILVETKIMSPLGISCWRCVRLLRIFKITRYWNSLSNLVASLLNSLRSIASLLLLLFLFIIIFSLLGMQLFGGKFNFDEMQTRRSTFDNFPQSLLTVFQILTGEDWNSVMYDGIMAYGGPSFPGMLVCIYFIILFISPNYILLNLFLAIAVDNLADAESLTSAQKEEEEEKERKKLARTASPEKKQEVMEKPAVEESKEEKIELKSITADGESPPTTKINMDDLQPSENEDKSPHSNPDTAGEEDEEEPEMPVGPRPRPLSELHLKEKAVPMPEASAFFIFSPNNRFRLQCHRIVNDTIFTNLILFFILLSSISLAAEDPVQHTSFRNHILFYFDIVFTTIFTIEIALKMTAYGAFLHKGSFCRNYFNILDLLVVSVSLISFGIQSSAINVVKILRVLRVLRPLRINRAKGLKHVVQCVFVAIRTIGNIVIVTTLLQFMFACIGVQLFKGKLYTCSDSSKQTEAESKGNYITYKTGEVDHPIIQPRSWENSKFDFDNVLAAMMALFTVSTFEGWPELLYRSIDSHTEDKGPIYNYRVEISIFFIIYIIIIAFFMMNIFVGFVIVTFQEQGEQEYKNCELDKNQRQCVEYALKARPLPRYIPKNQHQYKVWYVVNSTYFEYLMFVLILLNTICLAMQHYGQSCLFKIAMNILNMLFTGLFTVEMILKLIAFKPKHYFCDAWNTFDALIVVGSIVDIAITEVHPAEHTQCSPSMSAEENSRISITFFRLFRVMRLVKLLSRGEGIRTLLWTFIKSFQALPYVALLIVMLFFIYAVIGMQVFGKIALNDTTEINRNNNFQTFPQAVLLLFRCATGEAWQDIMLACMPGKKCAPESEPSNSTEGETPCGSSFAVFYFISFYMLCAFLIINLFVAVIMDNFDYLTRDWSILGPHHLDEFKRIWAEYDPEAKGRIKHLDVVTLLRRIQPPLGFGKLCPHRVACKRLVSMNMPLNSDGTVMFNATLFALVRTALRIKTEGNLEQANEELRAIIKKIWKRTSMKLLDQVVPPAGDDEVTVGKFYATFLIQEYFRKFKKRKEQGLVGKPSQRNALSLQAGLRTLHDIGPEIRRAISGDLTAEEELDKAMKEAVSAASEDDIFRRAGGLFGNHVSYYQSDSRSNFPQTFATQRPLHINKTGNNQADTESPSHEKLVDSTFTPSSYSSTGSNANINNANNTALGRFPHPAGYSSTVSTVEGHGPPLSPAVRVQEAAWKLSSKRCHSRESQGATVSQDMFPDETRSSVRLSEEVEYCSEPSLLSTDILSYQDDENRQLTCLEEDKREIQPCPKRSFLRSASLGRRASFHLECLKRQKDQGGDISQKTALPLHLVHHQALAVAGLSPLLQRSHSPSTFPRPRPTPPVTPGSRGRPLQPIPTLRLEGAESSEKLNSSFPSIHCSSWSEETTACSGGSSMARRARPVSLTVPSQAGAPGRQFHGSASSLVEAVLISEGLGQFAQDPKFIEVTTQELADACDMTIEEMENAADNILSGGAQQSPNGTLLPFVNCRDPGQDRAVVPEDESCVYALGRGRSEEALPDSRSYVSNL

| SMILES | IC50 [2] | EC50 (Cavia porcellus [4]) | Ki [12] | inhibition at 100 µM (Cavia porcellus [9]) | Decrease (Cavia porcellus [10]) | further results |
| --- | --- | --- | --- | --- | --- | --- |
| COc1ccc(C2(c3ccc(OC)cc3)Sc3ccccc3-n3c(CN(C)C)ccc32)cc1 | 2160 nM | 730 nM | 809 nM | 12% | 48% | Decrease (Cavia porcellus [11]): 78% |
| COc1ccc(C2(c3ccc(OC)cc3)Sc3ccccc3-n3cccc32)cc1 | > 5000 nM | – | – | – | – | – |
| COc1ccc(C2Oc3ccccc3-n3c(CN(C)C)ccc32)cc1 (stereo unspecified) | 4670 nM | 920 nM | 1750 nM | 24% | – | Decrease (Cavia porcellus [13]): 22%; Decrease (Cavia porcellus [11]): 69%; Ki [14]: Not Active |
| COc1ccc([C@H]2Sc3ccccc3N3C(=O)CC[C@H]23)cc1 | 4.4 nM | 1200 nM | 2 nM | 32% | 39% | Decrease (Cavia porcellus [11]): 60%; Ki [8]: 35 nM |
| COc1ccc(C2(c3ccc(OC)cc3)Sc3ccc(C(F)(F)F)cc3-n3cccc32)cc1 | > 5000 nM | – | – | – | – | – |
| O=C1CC[C@@H]2[C@@H](c3ccccc3)Sc3ccccc3N12 | 0.78 nM | 230 nM | 0.29 nM | 37% | 20% | IC50 (Cavia porcellus [15]): 20000 nM; Decrease (Cavia porcellus [16]): 66% |
| COc1ccc(C2Sc3ccccc3-n3c(CNCCc4ccc(OC)c(OC)c4)ccc32)c(OC)c1 (stereo unspecified) | – | 560 nM | – | – | 10% | Inhibition (Cavia porcellus [3]): 9%; Decrease (Cavia porcellus [7]): 83% |
| CN(C)Cc1ccc2n1-c1cccc(Cl)c1SC2(c1ccccc1)c1ccccc1 | 82 nM | – | 31 nM | – | – | Ki [8]: 26 nM |
| FC(F)(F)c1ccc2c(c1)-n1cccc1C(c1ccccc1)(c1ccccc1)S2 | 2060 nM | – | 772 nM | – | – | – |
| CN(C)Cc1ccc2n1-c1ccccc1SC2(c1ccccc1)c1ccccc1 | – | – | – | 3.4% | 10% | EC50 (Cavia porcellus [17]): 890 nM; Decrease (Cavia porcellus [16]): 56% |
| CN(C)Cc1ccc2n1-c1cc(C(F)(F)F)ccc1SC2(c1ccccc1)c1ccccc1 | 107 nM | – | 40.1 nM | – | – | – |
| Clc1ccc2c(c1)-n1cccc1C(c1ccccc1)(c1ccccc1)S2 | 4350 nM | – | 1630 nM | – | – | – |
| c1ccc(C2(c3ccccc3)Sc3ccccc3-n3cccc32)cc1 | 465 nM | – | 178 nM | – | – | – |
| CC(=O)OC1(c2ccccc2)Sc2ccccc2-n2cccc21 (stereo unspecified) | 4700 nM | – | 1830 nM | 36% | 33% | EC50 (Cavia porcellus [18]): 380 nM; Decrease (Cavia porcellus [7]): 86% |
| Clc1cccc2c1SC(c1ccccc1)(c1ccccc1)c1cccn1-2 | 320 nM | – | 120 nM | – | – | – |
| COc1ccc(C2Sc3ccccc3-n3c(CN(C)CCc4ccc(OC)c(OC)c4)ccc32)c(OC)c1 (stereo unspecified) | 1600 nM | 860 nM | – | – | 18% | Inhibition (Cavia porcellus [3]): 10%; Decrease (Cavia porcellus [7]): 62%; Ki [1]: 740 nM |
| COc1ccc(C2(OC(C)=O)Sc3ccccc3-n3cccc32)cc1 (stereo unspecified) | 30 nM | – | 11 nM | 11% | 70% | EC50 (Cavia porcellus [18]): 240 nM; ED30 (Cavia porcellus [22]): 2300 nM; Decrease (Cavia porcellus [16]): 71% |
| CC(=O)OC1(c2ccccc2)Sc2ccc(C(F)(F)F)cc2-n2cccc21 (stereo unspecified) | 65 nM | – | 24 nM | – | – | – |
| COc1ccc([C@@H]2Sc3ccccc3N(CCN(C)C)C(=O)[C@@H]2OC(C)=O)cc1 [DILTIAZEM] | – | 790 nM | – | 88% | 94% | ED30 (Cavia porcellus [6]): 70 nM; Decrease (Cavia porcellus [16]): 78% |

Further lines, with some results ahead:

| IC50 [2] | EC50 (Cavia porcellus [4]) | Ki [12] | SMILES | inhibition at 100 µM (Cavia porcellus [9]) | Decrease (Cavia porcellus [10]) | further results |
| --- | --- | --- | --- | --- | --- | --- |
| 12 nM | – | – | CCC(C)NCc1ccc2n1-c1ccccc1SC2c1ccc(OC)cc1 (stereo unspecified) | – | – | Ki [1]: 4.4 nM |
| 15 nM | 600 nM | – | CCC(C)NCc1ccc2n1-c1ccccc1SC2c1ccc(OC)cc1OC (stereo unspecified) | – | – | Inhibition (Cavia porcellus [3]): 18%; Decrease (Cavia porcellus [5]): 67%; ED30 (Cavia porcellus [6]): 420 nM; Decrease (Cavia porcellus [7]): 85%; Ki [1]: 5.5 nM; Ki [8]: 640 nM |
| > 5000 nM | – | – | COc1ccc(C2Sc3ccccc3-n3cccc32)cc1 (stereo unspecified) | – | – | – |
| > 5000 nM | – | – | COc1ccc(C2Sc3ccccc3-n3c(CNc4ccc(F)cc4)ccc32)cc1 (stereo unspecified) | – | – | – |
| – | 840 nM | – | COc1ccc(C2Sc3ccccc3-n3c(CN(C)CCc4ccc(OC)c(OC)c4)ccc32)cc1 (stereo unspecified) | 4% | 32% | Decrease (Cavia porcellus [11]): 86%; Ki [8]: 8.3 nM |
| > 5000 nM | – | – | COc1ccc(C2Sc3ccccc3-n3c(CN4CCOCC4)ccc32)cc1 (stereo unspecified) | – | – | – |
| – | 450 nM | – | COc1ccc(C2Sc3ccccc3-n3c(CNCCc4ccc(OC)c(OC)c4)ccc32)cc1 (stereo unspecified) | – | 14% | Inhibition (Cavia porcellus [3]): 16%; Decrease (Cavia porcellus [11]): 82% |
| – | 150 nM | – | COc1ccc(C2Sc3ccccc3-n3c(CN(C)C)ccc32)c(OC)c1 (stereo unspecified) | – | – | Inhibition (Cavia porcellus [3]): 5%; Decrease (Cavia porcellus [5]): 20%; Decrease (Cavia porcellus [19]): 68%; Ki [8]: 160 nM |
| – | 1500 nM | – | CN(C)Cc1ccc2n1-c1ccccc1SC2c1ccccc1 (stereo unspecified) | 42% | 76% | ED30 (Cavia porcellus [20]): 510 nM; Decrease (Cavia porcellus [11]): 79% |
| – | 810 nM | – | COc1ccc(C2Sc3ccccc3-n3c(CN(C)C)ccc32)cc1 (stereo unspecified) | – | – | Decrease (Cavia porcellus [5]): 30%; Decrease (Cavia porcellus [16]): 75%; Ki [8]: 53 nM; inhibition at 100 µM (Cavia porcellus [21]): 10% |
| 198 nM | – | – | COc1ccc(CCN(C)Cc2ccc3n2-c2ccccc2SC3c2ccccc2)cc1OC (stereo unspecified) | – | – | Ki [1]: 74 nM |
| > 5000 nM | – | – | COc1ccc(C2Sc3ccccc3-n3c(CNc4ccc(F)cc4)ccc32)c(OC)c1 (stereo unspecified) | – | – | – |
